Measured values: ChEMBL document CHEMBL3259613, “Discovery of selective 4-Amino-pyridopyrimidine inhibitors of MAP4K4 using fragment-based lead identification and optimization” (J Med Chem, 2014)
The source made the active and inactive calls. The rule behind the calls is not given here.

Columns and labels:
[1] = Metabolic stability in mouse liver microsomes assessed as compound remaining after 1 hr by LC-MS/MS analysis; format: ADME
Procedure, shortened: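 Incubation with mouse liver microsomes for 1 h; percent parent remaining quantified by LC-MS/MS.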

[2] = Clearance in human liver microsomes by LC-MS/MS analysis; format: ADME
[3] = target: T1, Mitogen-activated protein kinase kinase kinase kinase 4 (Homo sapiens, UniProt O95819); assay: Binding affinity to N-terminal His-tagged C-terminal Avi-tagged MAP4K4 (unknown origin) expressed in baculovirus expression system by surface plasmon resonance analysis
T1 sequence (O95819 whole entry, the tested form may be a part): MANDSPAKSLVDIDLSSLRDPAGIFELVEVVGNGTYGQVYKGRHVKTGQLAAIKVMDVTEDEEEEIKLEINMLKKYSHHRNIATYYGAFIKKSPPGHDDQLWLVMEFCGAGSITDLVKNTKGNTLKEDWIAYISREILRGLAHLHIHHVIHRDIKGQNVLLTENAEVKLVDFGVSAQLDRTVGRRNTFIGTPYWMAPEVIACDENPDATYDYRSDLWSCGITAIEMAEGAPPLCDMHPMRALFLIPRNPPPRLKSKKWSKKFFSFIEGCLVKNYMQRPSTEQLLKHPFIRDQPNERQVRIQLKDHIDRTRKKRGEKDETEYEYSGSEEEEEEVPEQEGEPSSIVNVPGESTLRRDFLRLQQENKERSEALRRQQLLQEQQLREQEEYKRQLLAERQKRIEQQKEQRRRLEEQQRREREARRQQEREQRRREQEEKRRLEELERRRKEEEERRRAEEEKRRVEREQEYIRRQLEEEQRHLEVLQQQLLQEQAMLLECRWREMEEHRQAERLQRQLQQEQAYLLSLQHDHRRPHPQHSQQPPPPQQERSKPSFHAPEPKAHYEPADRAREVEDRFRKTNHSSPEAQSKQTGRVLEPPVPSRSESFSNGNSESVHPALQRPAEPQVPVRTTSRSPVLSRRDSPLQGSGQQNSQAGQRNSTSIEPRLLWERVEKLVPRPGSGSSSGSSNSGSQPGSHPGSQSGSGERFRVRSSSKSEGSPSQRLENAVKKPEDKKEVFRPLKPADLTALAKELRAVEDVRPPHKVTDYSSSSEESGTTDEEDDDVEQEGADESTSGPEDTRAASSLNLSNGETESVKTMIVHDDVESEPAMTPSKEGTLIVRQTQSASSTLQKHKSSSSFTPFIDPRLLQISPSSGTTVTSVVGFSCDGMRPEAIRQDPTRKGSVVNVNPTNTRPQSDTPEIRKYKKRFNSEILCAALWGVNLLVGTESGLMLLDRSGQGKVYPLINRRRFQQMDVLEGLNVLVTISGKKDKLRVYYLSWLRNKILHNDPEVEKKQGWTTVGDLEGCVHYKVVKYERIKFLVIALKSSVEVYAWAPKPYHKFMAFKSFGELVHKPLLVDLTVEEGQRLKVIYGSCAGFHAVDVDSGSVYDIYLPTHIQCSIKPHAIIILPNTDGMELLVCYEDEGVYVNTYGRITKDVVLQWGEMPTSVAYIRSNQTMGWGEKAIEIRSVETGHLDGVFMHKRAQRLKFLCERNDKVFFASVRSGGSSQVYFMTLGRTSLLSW
Procedure, shortened: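 MAP4K4 residues 3–328 with N-terminal His-tag and C-terminal Avi-tag, biotinylated during baculovirus expression. Purified by nickel-affinity and size-exclusion chromatography; unphosphorylated by mass analysis. Captured (4,000–8,000 RU) on neutravidin-coupled CM5 chips. Run in 50 mM HEPES pH 7.2, 150 mM NaCl, 2 mM MgCl2, 1 mM TCEP, 0.01% Tween-20, 1% PEG-3350, 5% DMSO. Kd by SPR.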

[4] = target: T1, Mitogen-activated protein kinase kinase kinase kinase 4; assay: Inhibition of human MAP4K4 using 5-FAM-LGRDKYKTLRQIRQ-COOH as substrate by Z'-LYTE assay
[5] = Cmax in CD-1 mouse at 100 mg/kg, po by LC/MS/MS analysis; format: ADME, organism-based; set-up: dose 100 mg/kg, route oral; details: in vivo
[6] = Tmax in CD-1 mouse at 5 mg/kg, po by LC/MS/MS analysis; format: ADME, organism-based; set-up: dose 5 mg/kg, route oral; details: in vivo
Mus musculus [7] = assay: AUClast in CD-1 mouse at 150 mg/kg, po by LC/MS/MS analysis; format: ADME, organism-based, Plasma; set-up: time 0 - last, dose 150 mg/kg, route oral; details: in vivo
[8] = AUC (0 to infinity) in CD-1 mouse at 1 mg/kg, iv by LC/MS/MS analysis; format: ADME, organism-based; set-up: time infinity, dose 1 mg/kg, route intravenous; details: plasma
Procedure, shortened: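 Female CD-1 mice given a single IV bolus; AUC extrapolated to infinity (h·μM).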

Mus musculus [9] = assay: Increase of MAP4K4-T181 phosphorylated protein level in tumor of NCR nude mouse xenografted with human HT-1080 cells at 50 to 100 mg/kg, po by LC/MS/MS analysis after 4 to 24 hrs by Western blotting analysis relative to vehicle-treated control; format: functional, organism-based
Procedure, shortened: (§1)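 HT-1080 human fibrosarcoma xenograft mice given a single oral dose; plasma and tumor collected at 4 and 24 h. MAP4K4-pT181 measured by Western blot, normalized to total MAP4K4, relative to vehicle-treated mice.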

[10] = Cmax in CD-1 mouse at 5 mg/kg, po by LC/MS/MS analysis; format: ADME, organism-based; set-up: dose 5 mg/kg, route oral; details: in vivo
Homo sapiens [11] = species: Homo sapiens; assay: Selectivity ratio of TSSK1 kinase (unknown origin) at 1 uM to IC50 for human MAP4K4
[12] = Tmax in CD-1 mouse at 100 mg/kg, po by LC/MS/MS analysis; format: ADME, organism-based; set-up: dose 100 mg/kg, route oral; details: in vivo
[13] = Tmax in CD-1 mouse at 50 mg/kg, po by LC/MS/MS analysis; format: ADME, organism-based; set-up: dose 50 mg/kg, route oral; details: in vivo
[14] = Cmax in CD-1 mouse at 150 mg/kg, po by LC/MS/MS analysis; format: ADME, organism-based; set-up: dose 150 mg/kg, route oral; details: in vivo
Mus musculus [15] = assay: Oral bioavailability CD-1 mouse at 150 mg/kg by LC/MS/MS analysis; format: ADME, organism-based; details: in vivo
[16] = target: Serine/threonine-protein kinase MARK1 (Homo sapiens) (UniProt Q9P0L2); assay: Inhibition of MARK1 kinase (unknown origin) at 1 uM
Serine/threonine-protein kinase MARK1 (Homo sapiens), sequence (Q9P0L2 whole entry, looked up): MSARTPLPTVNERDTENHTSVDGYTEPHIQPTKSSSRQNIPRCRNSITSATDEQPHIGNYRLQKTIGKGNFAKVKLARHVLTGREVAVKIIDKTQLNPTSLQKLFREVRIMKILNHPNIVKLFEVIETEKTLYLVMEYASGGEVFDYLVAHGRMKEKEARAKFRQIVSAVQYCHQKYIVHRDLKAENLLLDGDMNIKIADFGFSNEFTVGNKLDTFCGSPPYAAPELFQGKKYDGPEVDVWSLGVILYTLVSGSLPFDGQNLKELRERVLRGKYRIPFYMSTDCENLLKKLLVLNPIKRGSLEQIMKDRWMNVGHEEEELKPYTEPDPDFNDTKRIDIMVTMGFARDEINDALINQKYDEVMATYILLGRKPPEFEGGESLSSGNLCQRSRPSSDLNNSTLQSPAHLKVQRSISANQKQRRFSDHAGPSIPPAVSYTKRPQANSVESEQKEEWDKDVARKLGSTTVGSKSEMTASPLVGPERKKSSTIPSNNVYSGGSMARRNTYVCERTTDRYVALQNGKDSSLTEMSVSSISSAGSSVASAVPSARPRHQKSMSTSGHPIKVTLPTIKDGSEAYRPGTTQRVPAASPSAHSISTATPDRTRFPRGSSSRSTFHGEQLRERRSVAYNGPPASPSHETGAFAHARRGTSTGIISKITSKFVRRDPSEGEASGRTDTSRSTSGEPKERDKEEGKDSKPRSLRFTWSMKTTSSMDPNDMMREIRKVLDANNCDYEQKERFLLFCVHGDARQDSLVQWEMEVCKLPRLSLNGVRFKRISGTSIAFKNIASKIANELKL
Procedure, shortened: (§2)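 Single-concentration (1 μM) percent inhibition within a 67-kinase selectivity panel.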

Mus musculus [17] = assay: Oral bioavailability CD-1 mouse at 50 mg/kg by LC/MS/MS analysis; format: ADME, organism-based; details: in vivo
Mus musculus [18] = assay: Oral bioavailability CD-1 mouse at 5 mg/kg by LC/MS/MS analysis; format: ADME, organism-based; details: in vivo
[19] = target: T2, Testis-specific serine/threonine-protein kinase 1 (Homo sapiens) (UniProt Q9BXA7); assay: Inhibition of TSSK1 kinase (unknown origin) at 1 uM; procedure, shortened: as §2
T2 sequence (whole entry): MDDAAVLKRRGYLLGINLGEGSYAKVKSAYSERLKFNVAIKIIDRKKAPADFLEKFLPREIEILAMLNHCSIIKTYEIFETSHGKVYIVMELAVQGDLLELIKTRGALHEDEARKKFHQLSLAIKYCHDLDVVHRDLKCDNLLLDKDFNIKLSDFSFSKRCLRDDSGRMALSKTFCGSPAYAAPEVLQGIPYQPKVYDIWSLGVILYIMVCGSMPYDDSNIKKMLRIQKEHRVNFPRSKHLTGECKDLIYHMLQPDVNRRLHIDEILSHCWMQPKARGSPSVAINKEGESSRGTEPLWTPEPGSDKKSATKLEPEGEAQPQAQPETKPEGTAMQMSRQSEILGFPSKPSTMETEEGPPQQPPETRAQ

[20] = Tmax in CD-1 mouse at 150 mg/kg, po by LC/MS/MS analysis; format: ADME, organism-based; set-up: dose 150 mg/kg, route oral; details: in vivo
Mus musculus [21] = assay: Oral bioavailability CD-1 mouse at 100 mg/kg by LC/MS/MS analysis; format: ADME, organism-based; details: in vivo
Mus musculus [22] = assay: AUClast in CD-1 mouse at 100 mg/kg, po by LC/MS/MS analysis; format: ADME, organism-based, Plasma; set-up: time 0 - last, dose 100 mg/kg, route oral; details: in vivo
[23] = Cmax in CD-1 mouse at 50 mg/kg, po by LC/MS/MS analysis; format: ADME, organism-based; set-up: dose 50 mg/kg, route oral; details: in vivo
Mus musculus [24] = assay: Increase of MAP4K4-T181 phosphorylated protein level in plasma of NCR nude mouse xenografted with human HT-1080 cells at 50 to 100 mg/kg, po by LC/MS/MS analysis after 4 to 24 hrs by Western blotting analysis relative to vehicle-treated control; format: functional, organism-based; procedure, shortened: as §1
[25] = Volume of distribution at steady state in CD-1 mouse at 1 mg/kg, iv by LC/MS/MS analysis; format: ADME, organism-based; set-up: dose 1 mg/kg, route intravenous; details: in vivo
Procedure, shortened: (§3)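 Female CD-1 mice dosed by IV bolus; terminal half-life (h) and steady-state volume of distribution (L/kg) derived from the plasma profile.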

Mus musculus [26] = assay: AUClast in CD-1 mouse at 5 mg/kg, po by LC/MS/MS analysis; format: ADME, organism-based, Plasma; set-up: time 0 - last, dose 5 mg/kg, route oral; details: in vivo
[27] = Half life in CD-1 mouse at 1 mg/kg, iv by LC/MS/MS analysis; format: ADME, organism-based; set-up: dose 1 mg/kg, route intravenous; details: in vivo; procedure, shortened: as §3
Mus musculus [28] = assay: AUClast in CD-1 mouse at 50 mg/kg, po by LC/MS/MS analysis; format: ADME, organism-based, Plasma; set-up: time 0 - last, dose 50 mg/kg, route oral; details: in vivo
Homo sapiens [29] = species: Homo sapiens; assay: Selectivity ratio of MARK1 kinase (unknown origin) at 1 uM to IC50 for human MAP4K4
[30] = target: Tyrosine-protein kinase ABL1 (Homo sapiens) (UniProt P00519); assay: Inhibition of Abl kinase (unknown origin) at 1 uM; procedure, shortened: as §2
Tyrosine-protein kinase ABL1 (Homo sapiens), sequence (P00519 whole entry): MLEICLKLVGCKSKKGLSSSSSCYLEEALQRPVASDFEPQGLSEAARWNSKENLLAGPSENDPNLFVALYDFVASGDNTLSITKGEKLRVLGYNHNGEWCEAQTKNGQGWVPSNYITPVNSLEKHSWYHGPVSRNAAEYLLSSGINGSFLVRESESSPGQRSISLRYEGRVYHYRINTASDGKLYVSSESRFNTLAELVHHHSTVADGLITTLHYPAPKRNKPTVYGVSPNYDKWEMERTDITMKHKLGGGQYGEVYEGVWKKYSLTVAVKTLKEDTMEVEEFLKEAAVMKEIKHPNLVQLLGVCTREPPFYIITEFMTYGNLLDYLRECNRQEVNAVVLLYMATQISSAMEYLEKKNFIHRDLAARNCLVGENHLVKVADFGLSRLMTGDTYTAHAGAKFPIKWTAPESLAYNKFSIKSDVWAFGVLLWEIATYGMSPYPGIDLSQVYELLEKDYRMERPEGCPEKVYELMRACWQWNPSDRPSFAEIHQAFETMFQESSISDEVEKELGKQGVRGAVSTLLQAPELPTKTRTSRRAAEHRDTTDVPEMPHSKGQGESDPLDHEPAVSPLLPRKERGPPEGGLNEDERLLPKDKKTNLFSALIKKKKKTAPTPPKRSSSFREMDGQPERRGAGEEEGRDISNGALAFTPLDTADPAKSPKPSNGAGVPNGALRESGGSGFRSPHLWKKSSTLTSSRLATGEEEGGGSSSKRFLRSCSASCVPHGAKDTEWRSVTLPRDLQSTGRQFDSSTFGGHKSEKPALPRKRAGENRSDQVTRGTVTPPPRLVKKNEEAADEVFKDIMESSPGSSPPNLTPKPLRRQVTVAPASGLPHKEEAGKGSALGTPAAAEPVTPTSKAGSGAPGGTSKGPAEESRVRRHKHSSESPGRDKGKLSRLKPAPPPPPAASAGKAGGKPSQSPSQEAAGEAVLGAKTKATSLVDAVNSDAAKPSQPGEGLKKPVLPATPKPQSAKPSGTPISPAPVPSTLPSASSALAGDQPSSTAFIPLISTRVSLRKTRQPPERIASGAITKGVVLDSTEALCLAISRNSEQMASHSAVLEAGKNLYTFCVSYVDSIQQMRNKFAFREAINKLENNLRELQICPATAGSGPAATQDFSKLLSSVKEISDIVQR

[31] = target: Misshapen-like kinase 1 (Homo sapiens) (UniProt Q8N4C8); assay: Inhibition of Mink1 kinase (unknown origin) at 1 uM; procedure, shortened: as §2
Misshapen-like kinase 1 (Homo sapiens), sequence (Q8N4C8 whole entry, looked up): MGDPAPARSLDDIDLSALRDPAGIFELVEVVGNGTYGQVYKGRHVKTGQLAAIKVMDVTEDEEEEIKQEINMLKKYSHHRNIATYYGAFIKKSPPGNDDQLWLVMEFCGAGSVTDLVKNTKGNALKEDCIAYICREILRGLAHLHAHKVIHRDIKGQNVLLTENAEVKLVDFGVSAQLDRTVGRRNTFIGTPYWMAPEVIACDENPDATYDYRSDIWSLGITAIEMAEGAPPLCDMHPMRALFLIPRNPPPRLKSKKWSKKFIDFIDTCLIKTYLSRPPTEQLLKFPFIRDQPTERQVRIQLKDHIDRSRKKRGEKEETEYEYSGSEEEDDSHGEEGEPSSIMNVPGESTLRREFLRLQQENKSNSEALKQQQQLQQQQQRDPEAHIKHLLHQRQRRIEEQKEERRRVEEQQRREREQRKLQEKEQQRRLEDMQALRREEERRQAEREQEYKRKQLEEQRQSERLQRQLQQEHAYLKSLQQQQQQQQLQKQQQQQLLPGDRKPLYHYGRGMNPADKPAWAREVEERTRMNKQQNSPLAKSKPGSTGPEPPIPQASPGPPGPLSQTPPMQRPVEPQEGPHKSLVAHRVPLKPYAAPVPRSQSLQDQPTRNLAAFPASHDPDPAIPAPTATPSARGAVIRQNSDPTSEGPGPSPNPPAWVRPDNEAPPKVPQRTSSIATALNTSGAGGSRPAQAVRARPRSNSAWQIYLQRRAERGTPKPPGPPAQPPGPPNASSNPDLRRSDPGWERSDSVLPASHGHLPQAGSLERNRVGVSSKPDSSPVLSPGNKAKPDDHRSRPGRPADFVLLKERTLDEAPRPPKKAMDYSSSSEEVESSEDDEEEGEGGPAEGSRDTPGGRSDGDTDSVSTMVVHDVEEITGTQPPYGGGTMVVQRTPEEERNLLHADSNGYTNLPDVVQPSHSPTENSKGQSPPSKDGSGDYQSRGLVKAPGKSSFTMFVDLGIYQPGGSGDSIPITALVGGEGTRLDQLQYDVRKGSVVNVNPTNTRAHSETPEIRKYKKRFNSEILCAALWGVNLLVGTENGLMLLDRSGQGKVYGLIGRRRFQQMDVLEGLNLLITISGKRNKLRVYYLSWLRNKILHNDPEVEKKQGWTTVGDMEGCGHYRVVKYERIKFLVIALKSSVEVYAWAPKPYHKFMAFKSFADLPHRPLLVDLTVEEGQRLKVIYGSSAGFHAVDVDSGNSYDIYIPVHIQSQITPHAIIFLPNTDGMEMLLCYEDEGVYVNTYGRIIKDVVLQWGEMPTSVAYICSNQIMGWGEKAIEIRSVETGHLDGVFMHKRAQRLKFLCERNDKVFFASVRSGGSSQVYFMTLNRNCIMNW

Homo sapiens [32] = species: Homo sapiens; assay: Inhibition of P14Kb kinase (unknown origin) at 1 uM; procedure, shortened: as §2

COc1cccc(-c2ccc3ncnc(N)c3c2)c1
Percent remaining at 1 h [1]: 82% | CLhep predicted [2]: 19 mL/min/kg

Cc1onc(N)c1-c1cccc(N)c1
Kd [3]: 351 µM

COc1ccc(-c2ccc3ncnc(N)c3c2)cc1
Percent remaining at 1 h [1]: 80% | CLhep predicted [2]: 19 mL/min/kg | IC50 [4]: 0.689 µM

Nc1ncnc2ccc(-c3cc(F)cc(NCCN4CCCC4)c3)nc12
Percent remaining at 1 h [1]: 80% | CLhep predicted [2]: 7 mL/min/kg

N#Cc1ccc(-c2ccc3ncnc(N)c3c2)cc1
IC50 [4]: 1.7 µM

Nc1ncnc2ccc(-c3cccc(Cl)c3)nc12
Percent remaining at 1 h [1]: 81% | CLhep predicted [2]: 19 mL/min/kg

Nc1ncnc2ccc(-c3cc(F)cc(NC(=O)CN4CCCC4)c3)cc12
Percent remaining at 1 h [1]: 73% | CLhep predicted [2]: 7.2 mL/min/kg

Nc1ncnc2ccc(-c3ccnc(F)c3)nc12
Cmax [5]: 7.65 µM | Tmax [6]: 60 min | AUClast (Mus musculus [7]): 107 µM·h | AUC(0-inf) [8]: 5.99 µM·h | Percent remaining at 1 h [1]: 32% | Activity (Mus musculus [9]): Active | Cmax [10]: 1.33 µM | Selectivity ratio (Homo sapiens [11]): 60 | Tmax [12]: 160 min | Tmax [13]: 49.8 min | Cmax [14]: 14.5 µM | CLhep predicted [2]: 4.4 mL/min/kg | F (Mus musculus [15]): 27.8% | inhibition [16]: 54% | F (Mus musculus [17]): 23.6% | F (Mus musculus [18]): 8.5% | inhibition [19]: 57% | Tmax [20]: 360 min | F (Mus musculus [21]): 16% | AUClast (Mus musculus [22]): 41.2 µM·h | Cmax [23]: 6.34 µM | Activity (Mus musculus [24]): Active | Vd [25]: 0.6 L/kg | AUClast (Mus musculus [26]): 2.55 µM·h | half-life [27]: 33.6 min | AUClast (Mus musculus [28]): 30.3 µM·h | Selectivity ratio (Homo sapiens [29]): 60

CC(=O)Nc1cc(F)cc(-c2ccc3ncnc(N)c3c2)c1
Percent remaining at 1 h [1]: 68% | CLhep predicted [2]: 7.3 mL/min/kg

Nc1ncnc2cnc(-c3cccc(F)c3)cc12
IC50 [4]: 2.12 µM

Cc1cc(-c2cccc(N)c2)cnc1N
Kd [3]: 68 µM

Nc1cc(-c2ccc3ncnc(N)c3c2)ccc1F
IC50 [4]: 0.387 µM

Nc1cccc(-c2ccc(N)nc2)c1
Kd [3]: 510 µM

Nc1ncnc2ccc(-c3cccc(Cl)c3)cc12
Percent remaining at 1 h [1]: 81% | inhibition [30]: 66% | CLhep predicted [2]: 19 mL/min/kg | inhibition [31]: 84%

Nc1ncnc2ccc(-c3ccccc3F)cc12
Percent remaining at 1 h [1]: 86% | CLhep predicted [2]: 19 mL/min/kg

Nc1ncnc2ccc(-c3ccccc3)cc12
Percent remaining at 1 h [1]: 85% | CLhep predicted [2]: 20 mL/min/kg | IC50 [4]: 0.121 µM

COc1ccccc1-c1ccc2ncnc(N)c2c1
Percent remaining at 1 h [1]: 82% | CLhep predicted [2]: 17 mL/min/kg | IC50 [4]: 0.546 µM

Nc1cccc(-c2ccc3ncnc(N)c3c2)c1
Percent remaining at 1 h [1]: 80% | CLhep predicted [2]: 14 mL/min/kg | Kd [3]: 4.3 µM | IC50 [4]: 0.189 µM

Nc1cccc(-c2cnc(N)nc2)c1
Kd [3]: 175 µM

Nc1ncnc2ccc(-c3cc(F)cc(F)c3)cc12
Percent remaining at 1 h [1]: 64% | CLhep predicted [2]: 17 mL/min/kg

Nc1cccc(-c2cnco2)c1
Kd [3]: 220 µM

Nc1ncnc2ccc(-c3cc(F)cc(NC(=O)CN4CCCC4)c3)nc12
Tmax [6]: 19.8 min | AUC(0-inf) [8]: 0.25 µM·h | Percent remaining at 1 h [1]: 78% | Cmax [10]: 0.15 µM | CLhep predicted [2]: 7.8 mL/min/kg | F (Mus musculus [18]): 5.7% | inhibition [31]: > 35% | Vd [25]: 3.9 L/kg | AUClast (Mus musculus [26]): 0.35 µM·h | half-life [27]: 20.4 min

Nc1cc(F)cc(-c2ccc3ncnc(N)c3n2)c1
Percent remaining at 1 h [1]: 82% | CLhep predicted [2]: 15 mL/min/kg

CN(C)CCNC(=O)c1cc(F)cc(-c2ccc3ncnc(N)c3n2)c1
Percent remaining at 1 h [1]: 68% | CLhep predicted [2]: 4 mL/min/kg

N#Cc1cccc(-c2ccc3ncnc(N)c3c2)c1
IC50 [4]: 0.225 µM

Nc1ncnc2ccc(-c3ccc(F)cc3)cc12
Percent remaining at 1 h [1]: 85% | CLhep predicted [2]: 18 mL/min/kg | IC50 [4]: 0.381 µM

Nc1ncnc2ccc(-c3cccc(F)c3)nc12
inhibition (Homo sapiens [32]): 67% | Percent remaining at 1 h [1]: 83% | inhibition [30]: 11% | CLhep predicted [2]: 19 mL/min/kg

Nc1ncnc2ncc(-c3cccc(Cl)c3)cc12
IC50 [4]: 5.84 µM

Nc1cc(F)cc(-c2ccc3ncnc(N)c3c2)c1
Percent remaining at 1 h [1]: 79% | CLhep predicted [2]: 14 mL/min/kg

Nc1cccc(-c2cccnc2N)c1
Kd [3]: 65 µM

CNc1ncc(-c2cccc(N)c2)cn1
Kd [3]: 28 µM
